# Assay results reported in ChEMBL document CHEMBL3414429, “3,4-diaminobenzoic acid derivatives as inhibitors of the oxytocinase subfamily of M1 aminopeptidases with immune-regulating properties” (J Med Chem, 2015).
# The source made the active and inactive calls. No cut-off for these calls is given here.
# What was measured:
# [1] = molecular target: T1, Endoplasmic reticulum aminopeptidase 1 (Homo sapiens, UniProt Q9NZ08); assay: Inhibition of human recombinant ERAP1 expressed in baculovirus infected Sf9 cells using L-leucine-7-amido-4-methyl coumarin as substrate after 5 to 10 mins by fluorescence assay
# [2] = molecular target: T1, Endoplasmic reticulum aminopeptidase 1; assay: Inhibition of human recombinant ERAP1 expressed in baculovirus infected […] using L-leucine-7-amido-4-methyl coumarin as substrate up to 100 uM after 5 to 10 mins by fluorescence assay
# Procedure, shortened: (§1)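 Recombinant human enzymes made in baculovirus-infected Hi5 cells, kept in 10 mM HEPES pH 7, 100 mM NaCl, 10% glycerol. ERAP1 30 nM, ERAP2 6 nM or IRAP 6 nM with 50 μM substrate (L-AMC for ERAP1 and IRAP, R-AMC for ERAP2) and varied inhibitor. Fluorescence rise followed at ex 380/em 460; IC50 from fit of activity against inhibitor concentration.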
# [3] = molecular target: T2, Leucyl-cystinyl aminopeptidase (Homo sapiens, UniProt Q9UIQ6); assay: Inhibition of human recombinant IRAP expressed in baculovirus infected cabbage looper ovary Hi5 cells using L-leucine-7-amido-4-methyl coumarin as substrate up to 100 uM after 5 to 10 mins by fluorescence assay; details: BTI-TN-5B1-4; procedure, shortened: as §1
# [4] = molecular target: T3, Endoplasmic reticulum aminopeptidase 1 (Mus musculus) (UniProt Q9EQH2); assay: Inhibition of ERAP1 in mouse RAW264.7 cells assessed as reduction in interferon-gamma/LPS-induced phagocytosis after 24 hrs by fluorescent latex beads internalization assay; type: cell-based
# T3 sequence (whole entry): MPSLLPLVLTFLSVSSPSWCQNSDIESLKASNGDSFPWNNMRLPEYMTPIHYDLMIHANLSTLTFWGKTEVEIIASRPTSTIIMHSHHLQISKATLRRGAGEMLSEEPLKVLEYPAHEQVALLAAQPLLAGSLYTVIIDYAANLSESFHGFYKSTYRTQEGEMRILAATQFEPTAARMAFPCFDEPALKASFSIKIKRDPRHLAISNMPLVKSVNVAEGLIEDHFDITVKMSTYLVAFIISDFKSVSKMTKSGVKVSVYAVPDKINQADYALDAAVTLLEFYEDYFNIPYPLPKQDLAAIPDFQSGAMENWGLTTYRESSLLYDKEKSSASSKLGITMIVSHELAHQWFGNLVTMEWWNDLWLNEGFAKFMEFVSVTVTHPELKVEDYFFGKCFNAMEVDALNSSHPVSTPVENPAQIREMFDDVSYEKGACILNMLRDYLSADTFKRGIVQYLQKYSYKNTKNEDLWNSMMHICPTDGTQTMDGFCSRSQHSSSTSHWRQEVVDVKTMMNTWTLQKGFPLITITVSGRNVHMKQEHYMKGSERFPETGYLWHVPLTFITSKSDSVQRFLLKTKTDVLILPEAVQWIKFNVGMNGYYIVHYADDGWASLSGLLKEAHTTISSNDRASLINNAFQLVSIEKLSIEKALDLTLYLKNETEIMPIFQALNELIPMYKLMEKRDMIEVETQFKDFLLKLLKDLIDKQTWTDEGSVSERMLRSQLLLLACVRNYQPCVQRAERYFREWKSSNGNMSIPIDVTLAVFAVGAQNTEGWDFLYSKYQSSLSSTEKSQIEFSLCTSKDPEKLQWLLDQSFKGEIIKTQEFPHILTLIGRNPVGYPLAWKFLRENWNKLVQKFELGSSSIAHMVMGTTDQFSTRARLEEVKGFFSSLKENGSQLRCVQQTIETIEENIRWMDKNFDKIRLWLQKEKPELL
# Procedure, shortened: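 RAW264.7 cells in RPMI 1640/10% FBS, seeded 2×10^4/well for 24 h. Activated with IFN-γ (100 IU/mL) plus LPS (1 μg/mL) with or without inhibitor at various concentrations. FITC-IgG latex beads given in 1% FBS medium for 24 h at 37 °C. Uptake read as fluorescence (ex 485/em 535) after PBS washes; ED50 from curve fit.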
# [5] = molecular target: T4, Endoplasmic reticulum aminopeptidase 2 (Homo sapiens, UniProt Q6P179); assay: Inhibition of human recombinant ERAP2 expressed in baculovirus infected cabbage looper ovary Hi5 cells using L-arginyl-7-amido-4-methyl coumarin as substrate up to 100 uM after 5 to 10 mins by fluorescence assay; details: BTI-TN-5B1-4; procedure, shortened: as §1
# [6] = molecular target: T4, Endoplasmic reticulum aminopeptidase 2; assay: Inhibition of human recombinant ERAP2 expressed in baculovirus infected cabbage looper ovary Hi5 cells using L-arginyl-7-amido-4-methyl coumarin as substrate after 5 to 10 mins by fluorescence assay; parameters: species or system Female gonad, BTI-TN-5B1-4
# [7] = molecular target: T2, Leucyl-cystinyl aminopeptidase; assay: Inhibition of human recombinant IRAP expressed in baculovirus infected cabbage looper ovary Hi5 cells using L-leucine-7-amido-4-methyl coumarin as substrate after 5 to 10 mins by fluorescence assay; parameters: species or system Female gonad, BTI-TN-5B1-4
# T1 sequence (Q9NZ08 whole entry): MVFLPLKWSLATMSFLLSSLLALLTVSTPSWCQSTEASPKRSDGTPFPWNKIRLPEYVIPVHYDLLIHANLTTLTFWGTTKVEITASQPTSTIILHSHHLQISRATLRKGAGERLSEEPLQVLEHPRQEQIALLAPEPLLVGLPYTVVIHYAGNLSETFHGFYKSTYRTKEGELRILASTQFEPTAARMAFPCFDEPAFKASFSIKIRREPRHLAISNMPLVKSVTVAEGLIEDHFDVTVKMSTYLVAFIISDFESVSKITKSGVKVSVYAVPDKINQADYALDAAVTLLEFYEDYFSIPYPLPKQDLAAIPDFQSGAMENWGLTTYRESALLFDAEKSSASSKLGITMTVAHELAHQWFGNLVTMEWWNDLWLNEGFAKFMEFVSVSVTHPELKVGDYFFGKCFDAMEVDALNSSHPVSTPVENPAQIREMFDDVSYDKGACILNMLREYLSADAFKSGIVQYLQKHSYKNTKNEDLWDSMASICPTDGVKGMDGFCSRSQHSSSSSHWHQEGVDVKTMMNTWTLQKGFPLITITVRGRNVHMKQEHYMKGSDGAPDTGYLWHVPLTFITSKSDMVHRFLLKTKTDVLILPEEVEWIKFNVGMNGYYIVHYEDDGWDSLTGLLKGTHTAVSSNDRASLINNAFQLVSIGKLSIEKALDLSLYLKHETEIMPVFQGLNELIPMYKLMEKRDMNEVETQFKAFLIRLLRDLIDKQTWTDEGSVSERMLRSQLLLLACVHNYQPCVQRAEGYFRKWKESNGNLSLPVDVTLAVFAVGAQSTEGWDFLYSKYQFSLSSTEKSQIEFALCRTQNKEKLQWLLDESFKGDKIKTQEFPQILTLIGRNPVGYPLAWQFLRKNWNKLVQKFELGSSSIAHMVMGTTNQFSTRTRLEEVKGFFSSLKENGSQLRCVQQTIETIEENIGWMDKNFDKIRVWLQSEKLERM
# T4 sequence (Q6P179 whole entry): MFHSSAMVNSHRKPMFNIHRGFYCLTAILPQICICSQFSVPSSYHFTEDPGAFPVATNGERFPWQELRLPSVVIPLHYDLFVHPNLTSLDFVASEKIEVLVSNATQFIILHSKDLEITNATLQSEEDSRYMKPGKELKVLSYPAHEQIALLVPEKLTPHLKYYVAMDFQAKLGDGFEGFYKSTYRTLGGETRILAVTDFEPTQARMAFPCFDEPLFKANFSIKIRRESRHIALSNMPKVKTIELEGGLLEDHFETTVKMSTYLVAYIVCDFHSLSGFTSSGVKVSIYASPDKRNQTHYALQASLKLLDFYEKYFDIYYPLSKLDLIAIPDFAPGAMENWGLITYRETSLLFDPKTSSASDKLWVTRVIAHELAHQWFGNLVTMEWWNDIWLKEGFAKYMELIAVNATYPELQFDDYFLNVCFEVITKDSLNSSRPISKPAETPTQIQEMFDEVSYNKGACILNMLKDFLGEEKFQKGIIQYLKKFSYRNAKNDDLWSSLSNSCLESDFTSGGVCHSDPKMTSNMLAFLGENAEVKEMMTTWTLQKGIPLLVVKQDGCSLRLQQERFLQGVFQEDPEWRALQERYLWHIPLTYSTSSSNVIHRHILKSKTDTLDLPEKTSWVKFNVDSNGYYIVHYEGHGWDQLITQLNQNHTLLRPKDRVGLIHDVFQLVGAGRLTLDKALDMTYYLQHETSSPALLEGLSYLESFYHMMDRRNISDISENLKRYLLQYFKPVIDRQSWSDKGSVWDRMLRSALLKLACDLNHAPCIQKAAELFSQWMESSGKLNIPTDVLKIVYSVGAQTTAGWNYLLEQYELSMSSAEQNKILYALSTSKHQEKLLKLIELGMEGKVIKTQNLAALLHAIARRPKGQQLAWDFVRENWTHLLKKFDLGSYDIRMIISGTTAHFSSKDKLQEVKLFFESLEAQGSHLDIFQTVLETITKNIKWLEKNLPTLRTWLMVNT
# T2 sequence (Q9UIQ6 whole entry): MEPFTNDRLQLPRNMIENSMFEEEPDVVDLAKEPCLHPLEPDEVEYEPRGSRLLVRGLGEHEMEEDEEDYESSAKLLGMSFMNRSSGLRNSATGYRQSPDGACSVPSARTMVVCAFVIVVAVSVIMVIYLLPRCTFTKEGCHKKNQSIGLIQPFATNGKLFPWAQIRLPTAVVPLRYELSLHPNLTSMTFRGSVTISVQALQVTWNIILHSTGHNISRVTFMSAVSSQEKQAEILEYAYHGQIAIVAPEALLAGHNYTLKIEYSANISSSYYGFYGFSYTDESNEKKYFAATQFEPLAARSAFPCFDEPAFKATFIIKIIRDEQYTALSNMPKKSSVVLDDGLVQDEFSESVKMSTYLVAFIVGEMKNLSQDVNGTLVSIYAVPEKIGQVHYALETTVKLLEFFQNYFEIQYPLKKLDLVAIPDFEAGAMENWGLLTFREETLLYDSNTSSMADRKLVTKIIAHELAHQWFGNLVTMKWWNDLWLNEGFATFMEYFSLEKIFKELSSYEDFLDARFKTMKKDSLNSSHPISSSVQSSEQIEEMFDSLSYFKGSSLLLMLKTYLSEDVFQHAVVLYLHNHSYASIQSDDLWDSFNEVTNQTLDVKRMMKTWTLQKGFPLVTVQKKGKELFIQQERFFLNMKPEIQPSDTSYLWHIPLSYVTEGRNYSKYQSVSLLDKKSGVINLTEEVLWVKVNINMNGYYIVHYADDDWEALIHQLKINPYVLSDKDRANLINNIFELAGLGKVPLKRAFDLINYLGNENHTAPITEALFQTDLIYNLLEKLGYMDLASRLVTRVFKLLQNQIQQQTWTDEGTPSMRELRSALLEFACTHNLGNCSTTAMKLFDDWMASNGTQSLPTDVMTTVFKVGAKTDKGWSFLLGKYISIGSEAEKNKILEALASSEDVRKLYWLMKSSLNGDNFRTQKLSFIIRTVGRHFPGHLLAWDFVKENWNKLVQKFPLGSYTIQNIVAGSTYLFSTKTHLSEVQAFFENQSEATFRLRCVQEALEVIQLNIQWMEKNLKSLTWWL
smiles,measurement,setting,value
COC(=O)[C@@H](NC(=O)c1ccc(N)c(NC(=O)[C@@H](N)Cc2ccc(O)cc2)c1)[C@@H](C)O,IC50,[1],> 100 µM
COC(=O)c1ccc(NC(=O)[C@@H](N)CCc2ccccc2)c(N)c1,IC50,[1],> 100 µM
COC(=O)[C@H](CCCCN)NC(=O)c1ccc(N)c(NC(=O)[C@@H](N)CC(C)C)c1,inhibition,[2],inactive
same,inhibition,[3],inactive
COC(=O)[C@H](Cc1ccc(O)cc1)NC(=O)c1ccc(N)c(NC(=O)[C@@H](N)CCCNC(=N)N)c1,ED50,[4],3 µM
same,inhibition,[4],Dose-dependent effect
COC(=O)c1ccc(N)c(NC(=O)[C@@H](N)CCc2ccc(OCc3ccccc3)cc2)c1,inhibition,[2],inactive
same,inhibition,[5],inactive
CCCC[C@H](N)C(=O)Nc1ccc(C(=O)OC)cc1N,inhibition,[2],inactive
COC(=O)c1ccc(NC(=O)[C@@H](N)CC(C)C)c(N)c1,inhibition,[2],inactive
same,IC50,[6],> 100 µM
same,inhibition,[3],inactive
Nc1ccc(C(=O)O)cc1NC(=O)[C@@H](N)Cc1ccc(O)cc1,IC50,[1],> 100 µM
CCCC[C@H](N)C(=O)Nc1ccc(C(=O)N[C@H](C(=O)O)C(C)C)cc1N,inhibition,[2],inactive
same,IC50,[7],3.9 µM
COC(=O)[C@H](CCCNC(=N)N)NC(=O)c1ccc(N)c(N)c1,inhibition,[5],inactive
COC(=O)[C@H](CCCN)NC(=O)c1ccc(N)c(NC(=O)[C@@H](N)CCc2ccccc2)c1,inhibition,[2],inactive
same,inhibition,[5],inactive
same,inhibition,[3],inactive
Nc1ccc(C(=O)N[C@@H](Cc2c[nH]c3ccccc23)C(=O)OCc2ccccc2)cc1N,inhibition,[2],inactive
same,IC50,[6],> 100 µM
NCCCC[C@H](NC(=O)c1ccc(N)c(NC(=O)[C@@H](N)Cc2ccccc2)c1)C(=O)O,inhibition,[2],inactive
CC(C)[C@H](NC(=O)c1ccc(N)c(NC(=O)[C@@H](N)CCCNC(=N)N)c1)C(=O)O,inhibition,[2],inactive
Nc1cc(C(=O)N[C@@H](Cc2c[nH]c3ccccc23)C(=O)OCc2ccccc2)ccc1NC(=O)[C@@H](N)CCc1ccc(OCc2ccccc2)cc1,inhibition,[2],inactive
NCCCC[C@H](NC(=O)c1ccc(N)c(NC(=O)[C@@H](N)Cc2ccc(O)cc2)c1)C(=O)O,inhibition,[2],inactive
COC(=O)c1ccc(N)c(NC(=O)[C@@H](N)Cc2ccc(OCc3ccccc3)cc2)c1,inhibition,[2],inactive
same,inhibition,[5],inactive
COC(=O)c1ccc(NC(=O)[C@@H](N)CCCNC(=N)N)c(N)c1,inhibition,[2],inactive
COC(=O)[C@H](CCCCN)NC(=O)c1ccc(N)c(NC(=O)[C@@H](N)CCc2ccc(OCc3ccccc3)cc2)c1,IC50,[1],> 100 µM
CC(C)C[C@H](N)C(=O)Nc1cc(C(=O)O)ccc1N,inhibition,[2],inactive
same,inhibition,[5],inactive
same,inhibition,[3],inactive
CC(C)[C@H](NC(=O)c1ccc(NC(=O)[C@@H](N)CCc2ccccc2)c(N)c1)C(=O)O,inhibition,[2],inactive
same,IC50,[6],> 100 µM
CCCC[C@H](N)C(=O)Nc1cc(C(=O)N[C@@H](Cc2ccc(O)cc2)C(=O)OC)ccc1N,IC50,[1],> 100 µM
CC(C)[C@H](NC(=O)c1ccc(NC(=O)[C@@H](N)CCc2ccccc2)c(N)c1)C(=O)OCc1ccccc1,inhibition,[2],inactive
same,IC50,[6],> 100 µM
COC(=O)c1ccc(N)c(NC(=O)[C@@H](N)Cc2ccc(O)cc2)c1,inhibition,[2],inactive
same,IC50,[6],> 100 µM
COC(=O)[C@H](CCCCN)NC(=O)c1ccc(NC(=O)[C@@H](N)CCCNC(=N)N)c(N)c1,inhibition,[2],inactive
COC(=O)[C@H](Cc1ccc(O)cc1)NC(=O)c1ccc(N)c(NC(=O)[C@@H](N)Cc2ccc(O)cc2)c1,IC50,[1],110 µM
CC(C)[C@H](NC(=O)c1ccc(N)c(NC(=O)[C@@H](N)Cc2ccc(O)cc2)c1)C(=O)O,inhibition,[2],inactive
same,IC50,[6],> 100 µM
COC(=O)c1ccc(NC(=O)[C@@H](N)Cc2ccc(OCc3ccccc3)cc2)c(N)c1,inhibition,[2],inactive
same,inhibition,[5],inactive
COC(=O)[C@H](Cc1ccc(O)cc1)NC(=O)c1ccc(NC(=O)[C@@H](N)Cc2ccc(OCc3ccccc3)cc2)c(N)c1,inhibition,[2],inactive
CCCC[C@H](N)C(=O)Nc1cc(C(=O)OC)ccc1N,IC50,[1],> 100 µM
Nc1ccc(C(=O)O)cc1NC(=O)[C@@H](N)Cc1ccc(OCc2ccccc2)cc1,inhibition,[2],inactive
same,inhibition,[5],inactive
COC(=O)[C@H](CCCCN)NC(=O)c1ccc(NC(=O)[C@@H](N)Cc2ccc(O)cc2)c(N)c1,IC50,[1],> 100 µM
same,IC50,[6],> 100 µM
COC(=O)[C@H](CCCCN)NC(=O)c1ccc(N)c(NC(=O)[C@@H](N)CCCNC(=N)N)c1,inhibition,[3],inactive
COC(=O)[C@H](Cc1ccc(O)cc1)NC(=O)c1ccc(N)c(N)c1,inhibition,[2],inactive
same,inhibition,[5],inactive
COC(=O)c1ccc(NC(=O)[C@@H](N)Cc2ccc(O)cc2)c(N)c1,inhibition,[2],inactive
Nc1ccc(C(=O)N[C@@H](Cc2c[nH]c3ccccc23)C(=O)OCc2ccccc2)cc1NC(=O)[C@@H](N)CCc1ccc(OCc2ccccc2)cc1,IC50,[1],> 100 µM
same,IC50,[6],> 100 µM
CCCC[C@H](N)C(=O)Nc1cc(C(=O)N[C@@H](CCCCN)C(=O)OC)ccc1N,IC50,[7],> 100 µM
COC(=O)[C@H](CCCCN)NC(=O)c1ccc(N)c(NC(=O)[C@@H](N)CCc2ccccc2)c1,ED50,[4],0.97 µM
same,inhibition,[4],Dose-dependent effect
COC(=O)c1ccc(N)c(NC(=O)[C@@H](N)CCc2ccc(O)cc2)c1,IC50,[1],> 100 µM
same,inhibition,[5],inactive
COC(=O)c1ccc(N)c(NC(=O)[C@@H](N)CC(C)C)c1,inhibition,[2],inactive
same,inhibition,[5],inactive
same,inhibition,[3],inactive
COC(=O)c1ccc(N)c(NC(=O)[C@@H](N)CCCNC(=N)N)c1,inhibition,[2],inactive
COC(=O)[C@H](CCCCN)NC(=O)c1ccc(N)c(NC(=O)[C@@H](N)COCc2ccccc2)c1,inhibition,[2],inactive
same,inhibition,[5],inactive
same,inhibition,[3],inactive
COC(=O)[C@H](CCCCN)NC(=O)c1ccc(N)c(N)c1,IC50,[1],> 100 µM
same,inhibition,[5],inactive
Nc1ccc(C(=O)N[C@@H](Cc2c[nH]c3ccccc23)C(=O)O)cc1N,IC50,[1],> 100 µM
CCCC[C@H](N)C(=O)Nc1ccc(C(=O)N[C@@H](CCCCN)C(=O)OC)cc1N,inhibition,[2],inactive
CCCC[C@H](N)C(=O)Nc1ccc(C(=O)N[C@H](C(=O)OCc2ccccc2)C(C)C)cc1N,IC50,[1],> 100 µM
CC(C)[C@H](NC(=O)c1ccc(N)c(NC(=O)[C@@H](N)Cc2ccc(O)cc2)c1)C(=O)OCc1ccccc1,inhibition,[2],inactive
COC(=O)[C@H](CCCCN)NC(=O)c1ccc(NC(=O)[C@@H](N)CCc2ccccc2)c(N)c1,inhibition,[2],inactive
same,inhibition,[5],inactive
N=C(N)NCCC[C@H](N)C(=O)Nc1cc(C(=O)O)ccc1N,inhibition,[2],inactive
same,IC50,[6],> 100 µM
Nc1ccc(C(=O)N[C@@H](Cc2c[nH]c3ccccc23)C(=O)O)cc1NC(=O)[C@@H](N)CCc1ccc(O)cc1,IC50,[6],> 100 µM
COC(=O)[C@H](CCCCN)NC(=O)c1ccc(N)c(NC(=O)[C@@H](N)CCc2ccc(O)cc2)c1,IC50,[1],> 100 µM
Nc1ccc(C(=O)N[C@@H](Cc2c[nH]c3ccccc23)C(=O)O)cc1NC(=O)[C@@H](N)Cc1ccc(O)cc1,IC50,[6],40 µM
CCCC[C@H](N)C(=O)Nc1cc(C(=O)N[C@H](C(=O)OCc2ccccc2)C(C)C)ccc1N,IC50,[1],> 100 µM
same,IC50,[6],> 100 µM
same,ED50,[4],inactive
